Data as given in PMC3690702 (Nuclear medicine and biology, 2010).
Like-named read-outs stand apart in the source and are kept apart here. Values belong to the molecule of their own block, whether it stands above or below them.

Legend:
BCRP = conditions: cited from earlier work
[1] = Stability testing in mouse plasma in vitro; format: in vitro ADME; conditions: 37°C, 30 min, SPE/HPLC
Procedure, shortened: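 Citrated mouse plasma (0.5 mL) mixed with 20 µL formulated radiotracer (about 40 MBq). Held 30 min at 37°C in a shaking water bath. Then C18 solid-phase extraction: acidified load, H2O wash, MeOH elution. Fractions analysed by radio-HPLC, reversed-phase column, CH3CN/MeOH/NH4OAc pH 5.0, UV 227 nm, to find the polar labelled species.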

[2] = format: in vivo, mice; conditions: for total plasma radioactivity recovered in SPE fraction 3 (MeOH) / percentage of unchanged [11C]-1 in mouse plasma / Blood concentration, 25 min: n=1; for percentage of unchanged [11C]-1 in mouse plasma: 25 min after tracer injection; for percentage of total brain radioactivity in the form of unchanged [11C]-1: brain tissue extract, HPLC system A; for Blood concentration, 25 min: total radioactivity; for mean brain-to-plasma ratio of unchanged [11C]-1, fold higher compared to wild-type animals: 25 min, p=0.0495; for Kp at 25 min: mouse, brain and plasma, intravenous, Brain-plasma ratio of unchanged [11C]-1, 25 min, mean±SD
Procedure, shortened: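 Female mice, 25-30 g, one per genotype, given radiotracer i.v. At 25 min: cardiac blood into heparin, spun 3,000×g, 5 min, 21°C, for plasma. Blood and plasma weighed, gamma-counted (cross-calibrated with PET), decay-corrected, %ID/g. Plasma spiked with unlabelled carrier, acidified, run through tC18 SPE (H2O wash, MeOH elution). H2O and MeOH fractions went to reversed-phase HPLC (pH 5.0, 35°C) and Aminex HPLC, UV 227 nm. Brain homogenised in saline, CH3CN-extracted, supernatant HPLC.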

[3] = Stability testing in formulation solution for i.v. injection; format: physicochemical; conditions: at least 2 h at room temperature; 0.9% aq. saline/ethanol/polyethylene glycol 300; HPLC system A
[4] = Small-animal PET imaging of [11C]-1 in wild-type and transporter knockout mice; format: in vivo; conditions: for Brain AUC / Brain-blood ratio, 25 min / Brain concentration, 25 min: total radioactivity, mean±SD; for Brain AUC: 0-60 min; for Brain AUC / Brain concentration, 25 min: n=3; for AUC of brain TACs, fold higher compared to wild-type animals: p=0.0495
Procedure, shortened: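 Female mice, 25-30 g, three per genotype. Isoflurane 2.5% to induce, 1.5-2% by mask to maintain, warmed to about 38°C. About 0.1 mL radiotracer (28±16 MBq) into the lateral tail vein. Whole-brain PET TACs as %ID/g; AUC from zero to the last time point. Brain %ID/g at 25 min divided by whole-blood %ID/g from a separate group (one mouse per genotype) gives brain-blood ratio. Mean±SD; Mann-Whitney U versus wild-type.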

[5] = rats; time course of a 1 h PET scan; cited from earlier work
[6] = Bcrp1(−/−) mice, 25 min after injection
[7] = Mdr1a/b(−/−) mice, 25 min after injection
[8] = wild-type mice, 25 min after injection

Compound: COC(=O)c1ccc(C(=O)Nc2ccc(CCN3CCc4cc(OC)c(OC)cc4C3)cc2)cc1NC(=O)c1ccc2ccccc2n1 [Compound 1, Methyl 4-((4-(2-(6,7-dimethoxy-1,2,3,4-tetrahydroisoquinolin-2-yl)ethyl)phenyl)amino-carbonyl)-2-(quinoline-2-carbonylamino)benzoate]
selectivity for inhibition of BCRP over P-gp (BCRP; in vitro transport assays): approximately 500 fold
IC50 (BCRP; read-out: half-maximum inhibitory concentration (IC50), BCRP-mediated transport of mitoxantrone, topotecan-resistant MCF-7 breast cancer cells): 0.06 µM

total radioactivity degraded to an unidentified polar radiolabelled species [1]: > 98%
total plasma radioactivity recovered in SPE fraction 3 (MeOH) [2, 6]: 19%
percentage of unchanged [11C]-1 in mouse plasma ([2]; Bcrp1(−/−) mice): 14%
percentage of total brain radioactivity in the form of unchanged [11C]-1 [2, 6]: 25%
Blood concentration, 25 min ([2]; Bcrp1(−/−) mice): 2.3 %ID/g
mean brain-to-plasma ratio of unchanged [11C]-1, fold higher compared to wild-type animals ([2]; Mdr1a/b(−/−) mice): 4.8 fold
total plasma radioactivity recovered in SPE fraction 3 (MeOH) [2, 7]: 28%
percentage of unchanged [11C]-1 in mouse plasma ([2]; Mdr1a/b(−/−) mice): 17%
percentage of total brain radioactivity in the form of unchanged [11C]-1 [2, 7]: 62%
Blood concentration, 25 min ([2]; Mdr1a/b(−/−) mice): 2.5 %ID/g
mean brain-to-plasma ratio of unchanged [11C]-1, fold higher compared to wild-type animals ([2]; Mdr1a/b(−/−)Bcrp1(−/−) mice): 10.3 fold
total plasma radioactivity recovered in SPE fraction 3 (MeOH) ([2]; Mdr1a/b(−/−)Bcrp1(−/−) mice, 25 min after injection): 18%
percentage of unchanged [11C]-1 in mouse plasma ([2]; Mdr1a/b(−/−)Bcrp1(−/−) mice): 11%
Blood concentration, 25 min ([2]; Mdr1a/b(−/−)Bcrp1(−/−) mice): 1.8 %ID/g
total plasma radioactivity in the form of unchanged parent ([2]; mouse plasma extracts, 25 min after injection, range over the 4 mouse types): 11-17%
Kp at 25 min ([2]; Bcrp1(−/−) mice): 2.1 ± 0.1
Kp at 25 min ([2]; Mdr1a/b(−/−) mice): 8.6 ± 1.6
Kp at 25 min ([2]; Mdr1a/b(−/−)Bcrp1(−/−) mice): 18.3 ± 3.7
Kp at 25 min ([2]; wild-type mice): 1.8 ± 0.1
total plasma radioactivity recovered in SPE fraction 3 (MeOH) [2, 8]: 25%
percentage of unchanged [11C]-1 in mouse plasma ([2]; wild-type mice): 13%
percentage of total brain radioactivity in the form of unchanged [11C]-1 [2, 8]: 12%
Blood concentration, 25 min ([2]; wild-type mice): 2.1 %ID/g
stability in formulation solution for i.v. injection [3]: 100%
Brain AUC ([4]; Bcrp1(−/−) mice): 3.1±0.2 h·%ID/g
Brain-blood ratio, 25 min ([4]; Bcrp1(−/−) mice): 1.6±0.1
Brain concentration, 25 min ([4]; Bcrp1(−/−) mice): 3.5±0.2 %ID/g
AUC of brain TACs, fold higher compared to wild-type animals ([4]; Mdr1a/b(−/−) mice): 1.3 fold
Brain AUC ([4]; Mdr1a/b(−/−) mice): 3.6±0.6^† h·%ID/g
Brain-blood ratio, 25 min ([4]; Mdr1a/b(−/−) mice): 1.7±0.3
Brain concentration, 25 min ([4]; Mdr1a/b(−/−) mice): 4.2±0.8 %ID/g
Brain AUC ([4]; Mdr1a/b(−/−)Bcrp1(−/−) mice): 5.1±0.9^† h·%ID/g
Brain-blood ratio, 25 min ([4]; Mdr1a/b(−/−)Bcrp1(−/−) mice): 3.2±0.6
Brain concentration, 25 min ([4]; Mdr1a/b(−/−)Bcrp1(−/−) mice): 5.8±1.2 %ID/g
AUC of brain TACs, fold higher compared to wild-type animals ([4]; triple knockout (Mdr1a/b(−/−)Bcrp1(−/−)) mice): 1.8 fold
Brain AUC ([4]; wild-type mice): 2.8±0.2 h·%ID/g
Brain-blood ratio, 25 min ([4]; wild-type mice): 1.5±0.1
Brain concentration, 25 min ([4]; wild-type mice): 3.2±0.2 %ID/g
Compound: COc1cc2c(cc1OC)CN(CCc1ccc(NC(=O)c3ccc(C(=O)O[11CH3])c(NC(=O)c4ccc5ccccc5n4)c3)cc1)CC2 [[^11C]-1, [^11C]Methyl 4-((4-(2-(6,7-dimethoxy-1,2,3,4-tetrahydroisoquinolin-2-yl)ethyl)phenyl)amino-carbonyl)-2-(quinoline-2-carbonylamino)benzoate]

Compound: COc1cc2c(cc1OC)CN(CCc1ccc(NC(=O)c3cc(OC)c(OC)cc3NC(=O)c3cnc4ccccc4c3)cc1)CC2 [tariquidar]
metabolism in vivo [5]: hardly metabolized
